The values below come from ChEMBL document CHEMBL1125708, “Synthesis and antiviral activity of 5-heteroaryl-substituted 2'-deoxyuridines” (1991).

Structures are written as SMILES. Values after ≈ are worked out from the molar mass of the structure shown.

Holding throughout (conditions): Homo sapiens
Test [1] deals with E6SM. Briefly: (§1) Minimum inhibitory concentration required to reduce virus induced cytopathicity in embryonic skin muscle (E6SM) cell culture of virus VSV was measured. Format: functional.
The test system of test [2] is E6SM. The experiment in a line: Minimum inhibitory concentration required to reduce virus induced cytopathicity in embryonic skin muscle (E6SM) cell culture of virus VV was measured. Format: functional. For orientation: Damage to the host cells serves as the signal in cytopathic effect assays.
For test [3], the system named is HEL. The experiment in a line: Minimum inhibitory concentration required to reduce virus induced plaque formation in HEL cell culture of virus CMV (AD169) was measured. Format: functional. An outline of the steps: (§2)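 Plaque-reduction assay in human embryonic lung (HEL) cells in 96-well microtiter plates. VZV strains were Oka and YS, plus TK-deficient 07-1 and YS-R. CMV strains were AD169 and Davis. The value is the concentration reducing virus plaque formation by 50%.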

Test [4] deals with E6SM. Briefly: Minimum inhibitory concentration required to reduce virus induced cytopathicity in embryonic skin muscle (E6SM) cell culture of virus HSV-1 (KOS) was measured. Format: functional.
Test [5] has as its system E6SM. Briefly: Minimum inhibitory concentration required to reduce virus induced cytopathicity in embryonic skin muscle (E6SM) cell culture of virus HSV-1( F) was measured. Format: functional.
Test [6] relates to E6SM. The experiment in a line: Minimum inhibitory concentration required to reduce virus induced cytopathicity in embryonic skin muscle (E6SM) cell culture of virus TK- HSV-1 (B2006) was measured. Format: functional.
The subject of test [7] is HEL. Briefly: In vitro antiviral activity and cytotoxicity, and minimum inhibitory concentration required to reduce cell growth by 50% in HEL cell culture. Format: functional. An outline of the steps: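 Cytotoxicity was measured as inhibition of growth of human embryonic lung (HEL) cells seeded in 96-well microtiter plates. The value is the concentration reducing cell growth by 50%.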

In test [8] the test system is E6SM. Briefly: Minimum inhibitory concentration required to reduce virus induced cytopathicity in embryonic skin muscle (E6SM) cell culture of virus HSV-2 (G) was measured. Format: functional.
Test [9] has as its system E6SM. The experiment in a line: Minimum inhibitory concentration required to reduce virus induced cytopathicity in embryonic skin muscle (E6SM) cell culture of virus HSV-2 (196) was measured. Format: functional.
Test [10] relates to HEL. Briefly: Minimum inhibitory concentration required to reduce virus induced plaque formation in HEL cell culture of virus CMV (Davis) was measured. Format: functional. Summed up: as §2
The test system of test [11] is HEL. The experiment in a line: Minimum concentration required to reduce virus induced plaque formation in HEL cell culture of virus TK- VZV (YS-R) was measured. Format: functional. An outline of the steps: as §2
Test [12] deals with E6SM. Briefly: Minimum inhibitory concentration required to reduce virus induced cytopathicity in embryonic skin muscle (E6SM) cell culture of virus HSV-1 (Mc Intyre) was measured. Format: functional.
For test [13], the system named is HEL. The experiment in a line: minimum inhibitory concentration required to reduce virus induced plaque formation in HEL cell culture of virus VZS (YS) was measured. Format: functional. Summed up:
as §2

Test [14] has as its system HEL. The experiment in a line: Minimum inhibitory concentration required to reduce virus induced plaque formation in HEL cell culture of virus VZS (OKA) was measured. Format: functional. Summed up:
as §2

Test [15] has as its system E6SM. Briefly: minimum inhibitory concentration required to cause a microscopically detectable change in normal cell morphology. Format: functional. An outline of the steps: (§3)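 Cytotoxicity was judged by microscopic inspection of uninfected cell monolayers in microtiter plates. The value is the minimum concentration causing a microscopically detectable change in normal cell morphology.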

For test [16], the system named is E6SM. Briefly: Minimum inhibitory concentration required to reduce virus induced cytopathicity in embryonic skin muscle (E6SM) cell culture of virus TK- HSV-1 (VMW1837) was measured. Format: functional.
Test [17] has as its system HEL. The experiment in a line: Minimum inhibitory concentration required to reduce virus induced plaque formation in HEL cell culture of virus TK- VZV (07-1) was measured. Format: functional. An outline of the steps: as §2
The subject of test [18] is E6SM. The experiment in a line: Minimum inhibitory concentration required to reduce virus induced cytopathicity in embryonic skin muscle (E6SM) cell culture of virus HSV-2 (Lyons) was measured. Format: functional.
Test [19] deals with E6SM. The experiment in a line: Minimum inhibitory concentration required to cause a microscopically detectable change in normal cell morphology. Format: functional. An outline of the steps:
as §3

Test [20] deals with E6SM. The experiment in a line: minimum inhibitory concentration required to reduce virus induced cytopathicity in embryonic skin muscle (E6SM) cell culture of virus HSV-2 (Lyons) was measured. Format: functional.
Test [21] has as its system E6SM. The experiment in a line: Minimum inhibitory concentration required to reduce virus induced cytopathicity in embryonic skin muscle (E6SM) cell culture of virus HSV-2 (196) was measured. Format: functional.
Test [22] concerns HEL. The experiment in a line: Minimum inhibitory concentration required to reduce virus induced plaque formation in HEL cell culture of virus VZS (YS) was measured. Format: functional. An outline of the steps:
as §2

Test [23] has as its system E6SM. The experiment in a line: Minimum inhibitory concentration required to reduce virus induced cytopathicity in embryonic skin muscle (E6SM) cell culture of virus VV was measured.
In test [24] the test system is HEL. Described as §1. Format: functional.
Test [25] relates to HEL. The experiment in a line: Minimum inhibitory concentration required to reduce virus induced plaque formation in HEL cell culture of virus TK- VZV (YS-R) was measured. Format: functional. Summed up: as §2

Take `O=c1[nH]c(=O)n([C@H]2C[C@H](O)[C@@H](CO)O2)cc1-c1cc(-c2ccccc2)no1`: the MIC is > 40 µg/mL in [1]; > 40 µg/mL in test [2]; 25 µg/mL (≈ 67.3 µM) in test [3]; > 40 µg/mL in test [4]; > 40 µg/mL in test [5]; > 40 µg/mL in test [6]. Besides, the MIC was > 200 µg/mL in [7]; > 40 µg/mL in test [8]; > 40 µg/mL in test [9]; 25 µg/mL (≈ 67.3 µM) in test [10]; > 100 µg/mL in test [11]; > 40 µg/mL in test [12]. In addition, the MIC in test [13] was 73 µg/mL (≈ 197 µM); in test [14], 38 µg/mL (≈ 102 µM); in test [15], > 40 µg/mL; in test [16], > 40 µg/mL; in [17], 61 µg/mL (≈ 164 µM); in test [18], > 40 µg/mL.

On to `O=c1[nH]c(=O)n([C@H]2C[C@H](O)[C@@H](CO)O2)cc1-c1cc(-c2ccc(Cl)cc2)no1`, for which the MIC in test [1] is > 40 µg/mL; in test [2] it was > 40 µg/mL; in test [3], 7 µg/mL (≈ 17.3 µM); in test [4], > 40 µg/mL; in test [5], > 40 µg/mL; in test [19], > 40 µg/mL. The MIC in test [6] was > 40 µg/mL; in test [7], > 200 µg/mL; in [8] it was > 40 µg/mL; in test [9], > 40 µg/mL; in test [10] it was 7 µg/mL (≈ 17.3 µM); in test [11] it was 77 µg/mL (≈ 190 µM). Besides, the MIC in [12] is > 40 µg/mL; in [13], > 40 µg/mL; in test [14], 9 µg/mL (≈ 22.2 µM); in test [16], > 40 µg/mL; in [17], 22 µg/mL (≈ 54.2 µM); in test [18] it was > 40 µg/mL.

For the molecule `O=c1[nH]c(=O)n([C@H]2C[C@H](O)[C@@H](CO)O2)cc1-c1cc(Br)no1`, the MIC is > 400 µg/mL in [1]; > 400 µg/mL in test [20]; > 400 µg/mL in test [2]; > 100 µg/mL in test [3]; > 400 µg/mL in [21]; 7 µg/mL (≈ 18.7 µM) in test [4]. In addition, the MIC was 2 µg/mL (≈ 5.35 µM) in test [5]; > 400 µg/mL in [19]; > 400 µg/mL in [6]; > 50 µg/mL in [7]; > 200 µg/mL in test [8]; > 100 µg/mL in [10]. In addition, the MIC is > 100 µg/mL in [11]; 2 µg/mL (≈ 5.35 µM) in test [12]; 0.09 µg/mL (≈ 0.241 µM) in [14]; > 400 µg/mL in test [16]; 0.24 µg/mL (≈ 0.641 µM) in test [22]; > 100 µg/mL in [17].

With `O=c1[nH]c(=O)n([C@H]2C[C@H](O)[C@@H](CO)O2)cc1/C=C/Br` [BRIVUDINE], the MIC is 1 µg/mL (≈ 3 µM) in [23]; > 400 µg/mL in [24]; 250 µg/mL (≈ 750 µM) in test [3]; 0.07 µg/mL (≈ 0.21 µM) in test [4]; 0.07 µg/mL (≈ 0.21 µM) in test [5]; > 400 µg/mL in test [19]. The MIC in test [6] is 100 µg/mL (≈ 300 µM); in test [7], 200 µg/mL (≈ 600 µM); in test [8] it was 10 µg/mL (≈ 30 µM); in test [9] it was > 400 µg/mL; in [10], 250 µg/mL (≈ 750 µM); in test [12], 0.07 µg/mL (≈ 0.21 µM). Besides, the MIC was 0.003 µg/mL (≈ 0.00901 µM) in test [14]; 0.4 µg/mL (≈ 1.2 µM) in test [25]; > 400 µg/mL in test [16]; 0.003 µg/mL (≈ 0.00901 µM) in [22]; 8 µg/mL (≈ 24 µM) in test [17]; > 400 µg/mL in test [18].
